Test results reported in ChEMBL document CHEMBL5321226, “Structure-directed identification of pyridine-2-methylamine derivatives as MmpL3 inhibitors for use as antitubercular agents” (Eur J Med Chem, 2023).
≈ marks a conversion by molar mass, not a printed value.

How the values were obtained:
[1] = Cytotoxicity against African green monkey Vero cells assessed as reduction in cell viability incubated for 72 hrs by alamar blue staining based fluorescence microplate reader analysis; type: toxicity; details: African green monkey (Chlorocebus sabaeus)
Outline: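 Vero cell cytotoxicity was read out by Alamar Blue (MABA) and expressed as IC50. Other details follow earlier reports.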

[2] = Metabolic stability in human liver microsomes assessed as parent compound remaining and mesured after 60 mins in presence of NADPH; type: ADME, Microsome; details: read-out: Stability
Outline: (§1)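 Compounds were incubated with human liver microsomes for 60 min, with or without NADPH cofactor. Substrate concentration after 60 min was normalized to the time-zero concentration to give % remaining. Half-life was derived from the incubations, and intrinsic clearance was calculated as CLint(mic) = 0.693/half-life/mg microsomal protein per mL.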

[3] = Metabolic stability in human liver microsomes assessed as half life and mesured upto 60 mins in presence of NADPH; type: ADME, Microsome; details: 1 h; outline: as §1
[4] = Metabolic stability in human liver microsomes assessed as parent compound remaining and mesured after 60 mins in absence of NADPH; type: ADME, Microsome; details: 1 h
[5] = Metabolic stability in human liver microsomes assessed as intrinsic clearance and mesured upto 60 mins in presence of NADPH; type: ADME, Microsome; details: 1 h
[6] = biological target: Voltage-gated inwardly rectifying potassium channel KCNH2 (Homo sapiens, UniProt Q12809); assay: Inhibition of human ERG at 10 uM by patch-clamp electrophysiology assay; type: toxicity
Outline: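 hERG K+ channel current was measured by manual patch-clamp electrophysiology with the test compound at 10 μM. […] The inhibition rate is the average of three individual measurements.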

[7] = tested on: Mycobacterium tuberculosis; assay: Antimycobacterial activity against drug susceptible Mycobacterium tuberculosis V4207 assessed as bacterial growth inhibition incubated for 7 to 14 days by MABA assay; type: functional; details: time 7-14 day
[8] = Mycobacterium tuberculosis, V4207, read-out: MIC90

Voltage-gated inwardly rectifying potassium channel KCNH2, sequence (Q12809 whole entry): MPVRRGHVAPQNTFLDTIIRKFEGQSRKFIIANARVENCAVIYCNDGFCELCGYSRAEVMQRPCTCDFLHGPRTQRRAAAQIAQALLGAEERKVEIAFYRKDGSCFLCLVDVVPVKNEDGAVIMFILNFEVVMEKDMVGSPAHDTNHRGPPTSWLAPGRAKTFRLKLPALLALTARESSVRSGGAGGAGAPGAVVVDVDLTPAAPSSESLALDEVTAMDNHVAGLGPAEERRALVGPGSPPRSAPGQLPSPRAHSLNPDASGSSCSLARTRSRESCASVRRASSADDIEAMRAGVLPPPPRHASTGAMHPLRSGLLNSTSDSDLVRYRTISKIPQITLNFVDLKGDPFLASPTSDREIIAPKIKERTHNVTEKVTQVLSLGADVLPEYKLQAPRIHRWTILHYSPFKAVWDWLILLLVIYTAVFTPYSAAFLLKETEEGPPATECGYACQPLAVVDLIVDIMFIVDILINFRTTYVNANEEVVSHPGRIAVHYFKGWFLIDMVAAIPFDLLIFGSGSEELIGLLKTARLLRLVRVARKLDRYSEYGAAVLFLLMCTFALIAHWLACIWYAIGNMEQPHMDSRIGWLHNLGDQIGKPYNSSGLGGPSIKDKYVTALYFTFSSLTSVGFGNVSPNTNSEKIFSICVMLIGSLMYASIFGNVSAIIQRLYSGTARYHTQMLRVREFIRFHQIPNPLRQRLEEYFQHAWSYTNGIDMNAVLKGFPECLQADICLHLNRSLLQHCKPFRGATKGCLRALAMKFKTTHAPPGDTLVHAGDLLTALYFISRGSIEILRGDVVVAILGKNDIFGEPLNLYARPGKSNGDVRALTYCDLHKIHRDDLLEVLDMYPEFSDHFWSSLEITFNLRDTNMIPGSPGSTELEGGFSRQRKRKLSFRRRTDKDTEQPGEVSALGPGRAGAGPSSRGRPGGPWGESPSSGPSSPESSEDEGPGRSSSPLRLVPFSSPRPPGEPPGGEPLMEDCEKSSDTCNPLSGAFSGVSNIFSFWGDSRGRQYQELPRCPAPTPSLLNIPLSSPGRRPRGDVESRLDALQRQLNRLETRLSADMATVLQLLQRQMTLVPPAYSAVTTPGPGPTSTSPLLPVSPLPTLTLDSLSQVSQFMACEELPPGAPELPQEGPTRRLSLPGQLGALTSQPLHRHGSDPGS

CC(C)c1ccc(-c2cncc(CN3CC[Si](C)(C)CC3)c2)cc1
IC50 at 72 h [1]: ≥ 32 µg/mL

CC(C)c1ccc(-c2ccnc(CN3CCC4(CC3)OCCCO4)c2)cc1
IC50 at 72 h [1]: ≥ 32 µg/mL

CC(C)c1ccc(-c2ccnc(CNC3CCCCCCC3)c2)cc1
IC50 at 72 h [1]: 16 µg/mL (≈ 47.5 µM)

c1ccc(-c2ccc(-c3ccnc(CN4CCC5(CCCCC5)CC4)c3)cc2)cc1
IC50 at 72 h [1]: ≥ 32 µg/mL

C[Si]1(C)CCN(Cc2cc(-c3ccc(C4CCCCC4)cc3)ccn2)CC1
IC50 at 72 h [1]: ≥ 32 µg/mL

c1ccc(-c2ccc(-c3ccnc(CN4CCC5(CCCC5)CC4)c3)cc2)cc1
remaining at 1 h [2]: 43.1% | t1/2 [3]: 49.5 min | Stability [4]: Stable | CLH [5]: 28 µL/min/mg | IC50 at 72 h [1]: 16 µg/mL (≈ 41.8 µM) | inhibition (INH) [6]: 52.7%

CC(C)Cc1ccc(-c2ccnc(CN3CC[Si](C)(C)CC3)c2)cc1
IC50 at 72 h [1]: ≥ 32 µg/mL

c1cc(-c2ccc(-c3ccoc3)cc2)cc(CN2CCC3(CCCC3)CC2)n1
remaining at 1 h [2]: 0.2% | t1/2 [3]: 1.8 min | Stability [4]: Stable | CLH [5]: 758 µL/min/mg

CC(C)Cc1ccc(-c2ccnc(CN3CCC(C)CC3)c2)cc1
IC50 at 72 h [1]: ≥ 32 µg/mL

CC(C)c1ccc(-c2ccnc(CNC3CCCCCC3)c2)cc1
IC50 at 72 h [1]: 16 µg/mL (≈ 49.6 µM)

CC(C)c1ccc(-c2ccnc(CNC34CC5CC(CC(C5)C3)C4)c2)cc1
IC50 at 72 h [1]: 16 µg/mL (≈ 44.4 µM)

CC(C)(C)c1ccc(-c2ccnc(CN3CC[Si](C)(C)CC3)c2)cc1
IC50 at 72 h [1]: 16 µg/mL (≈ 45.4 µM)

Cc1ccc(-c2ccc(-c3ccnc(CN4CCC5(CCCC5)CC4)c3)cc2)cc1
IC50 at 72 h [1]: ≥ 32 µg/mL

CC(C)c1ccc(-c2ccnc(CN3CCC4(CCCC4)CC3)c2)cc1
remaining at 1 h [2]: 1.5% | t1/2 [3]: 11.3 min | Stability [4]: Stable | CLH [5]: 122.9 µL/min/mg

Clc1ccc(-c2ccc(-c3ccnc(CN4CCC5(CCCC5)CC4)c3)cc2)cc1
IC50 at 72 h [1]: ≥ 32 µg/mL

CC(C)c1ccc(-c2nc(CN3CC[Si](C)(C)CC3)co2)cc1
IC50 at 72 h [1]: ≥ 32 µg/mL

CC(C)c1ccc(-c2ccnc(CNC3C4CC5CC(C4)CC3C5)c2)cc1 (stereo not drawn)
IC50 at 72 h [1]: ≥ 32 µg/mL

CC(C)c1ccc(-c2ccnc(CN3CC[Si](C)(C)CC3)c2)cc1
IC50 at 72 h [1]: ≥ 32 µg/mL

C[Si]1(C)CCN(Cc2cc(-c3ccc(-c4ccccc4)cc3)ccn2)CC1
IC50 at 72 h [1]: ≥ 32 µg/mL

O=C(O)Cc1ccccc1Nc1c(Cl)cccc1Cl [DICLOFENAC]
Stability [4]: Stable

NNC(=O)c1ccncc1 [ISONIAZID]
MIC90 [7]: 0.04 µg/mL (≈ 0.292 µM)

NC[C@H]1O[C@H](O[C@H]2[C@H](O)[C@@H](O[C@H]3O[C@H](CO)[C@@H](O)[C@H](N)[C@H]3O)[C@H](N)C[C@@H]2N)[C@H](O)[C@@H](O)[C@@H]1O [KANAMYCIN]
MIC90 [7, 8]: 2 µg/mL (≈ 4.13 µM)

C[C@H]1COc2c(N3CCN(C)CC3)c(F)cc3c(=O)c(C(=O)O)cn1c23 [LEVOFLOXACIN ANHYDROUS]
MIC90 [7, 8]: 0.125 µg/mL (≈ 0.346 µM)

CC1COc2c(N3CCN(C)CC3)c(F)cc3c(=O)c(C(=O)O)cn1c23 (stereo not drawn) [OFLOXACIN]
MIC90 [7, 8]: 0.5 µg/mL (≈ 1.38 µM)

CO[C@H]1/C=C/O[C@@]2(C)Oc3c(C)c(O)c4c(O)c(c(/C=N/N5CCN(C)CC5)c(O)c4c3C2=O)NC(=O)/C(C)=C\C=C\[C@H](C)[C@H](O)[C@@H](C)[C@@H](O)[C@@H](C)[C@H](OC(C)=O)[C@@H]1C [RIFAMPIN]
MIC90 [7, 8]: 0.063 µg/mL (≈ 0.0766 µM)

C[C@]12CC[C@H]3[C@@H](CCC4=CC(=O)CC[C@@]43C)[C@@H]1CC[C@@H]2O [TESTOSTERONE]
remaining at 1 h [2]: 3.9% | Stability [4]: Stable
